Screening results from PubChem BioAssay.
CAL PDZ FP-1: CAL PDZ peptide-binding inhibitors, primary screen, biochemical, fluorescence polarization, Cer-tagged CAL PDZ, HTS; purified CAL PDZ, TMR-peptide fluorescence polarization, 1 h; inhibition, % at 20 µM; hit rate 0.02% among 330,000;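 active means highest replicate inhibition of at least 40%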;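 further: plate controls were DMSO neutral control wells for no effect and unlabeled competitor peptide control wells for full effect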
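System: purified tagged CAL PDZ domain construct (CerCALP). Schedule: 1 h incubation at room temperature before polarization reading. Medium: 25 mM sodium phosphate pH 7.4, 150 mM NaCl, TCEP, IgG, Thesit. Read-out: percent inhibition from loss of millipolarization. Measured by: FP readout, S and P plane fluorescence. Probe or stimulus: fluorescent TMR peptide probe.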
CAL PDZ FP-2: untagged CAL PDZ binding inhibitors, primary screen, biochemical, fluorescence polarization, HTS | purified CAL PDZ, TMR-peptide fluorescence polarization, 1 h | inhibition, % at 24.9 µM | Golgi-associated PDZ and coiled-coil motif-containing protein (Homo sapiens), Q9HD26 | hit rate 0.92% among 300,000 | AID 602252, 2012;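 active means mean inhibition of at least 30% with at least half of replicates also reaching 30%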;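 further: 0% = DMSO neutral control and 100% = excess unlabeled competitor peptide PRC23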
DDE Tn6 FP inh: inhibitors of Tn6 peptide binding to fibrin DD(E), primary screen, biochemical, fluorescence polarization, human fibrin, Tn6 probe. Fibrinogen beta chain (Homo sapiens), P02675. hit rate 0.21% among 370,000. AID 720509, 2013. Fibrin DD(E) TRITC-Tn6 fluorescence polarization displacement. inhibition, % at 8.3 µM;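 active means inhibition above a per-campaign cutoff: mean of compounds within control limits plus 3 SD, cut at about 15% in these data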;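 further: 0% = median of all compound wells on the plate and 100% = blocking peptide control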
Target sequence (P02675 whole entry, looked up): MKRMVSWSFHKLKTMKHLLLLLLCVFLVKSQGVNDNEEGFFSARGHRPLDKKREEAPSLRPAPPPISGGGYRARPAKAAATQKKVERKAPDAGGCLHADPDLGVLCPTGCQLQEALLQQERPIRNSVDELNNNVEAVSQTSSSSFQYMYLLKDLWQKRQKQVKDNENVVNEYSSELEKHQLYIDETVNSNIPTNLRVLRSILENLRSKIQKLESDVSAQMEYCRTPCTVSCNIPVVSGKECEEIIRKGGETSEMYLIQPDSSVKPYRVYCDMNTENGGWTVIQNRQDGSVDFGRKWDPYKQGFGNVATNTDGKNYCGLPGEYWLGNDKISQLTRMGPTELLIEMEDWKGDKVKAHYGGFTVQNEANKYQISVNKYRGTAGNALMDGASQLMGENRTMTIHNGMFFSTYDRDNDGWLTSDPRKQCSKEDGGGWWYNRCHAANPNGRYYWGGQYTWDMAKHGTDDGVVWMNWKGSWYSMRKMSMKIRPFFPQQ
Tn7 DDE FP: inhibitors of Tn7 peptide binding to fibrin DD(E), primary screen, biochemical, fluorescence polarization, human fibrin, Tn7 probe | inhibition, % at 8.3 µM | AID 720508, 2013 | FP displacement of FITC-Tn7 peptide from fibrin DD(E); 0% = median of compound wells per plate | Fibrinogen beta chain (Homo sapiens), P02675 | hit rate 0.13% among 370,000;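 active means inhibition above the mean of compounds falling within the control limits plus 3 SD of them, cut at about 14% in these data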;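 further: 0% = plate median of compound wells and 100% = 10 µM Aha-Tn7 peptide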
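Assay system: human fibrin DD(E) protein / Input: 2 µM fibrin DD(E) / Benchmarks: high control of 10 µM Aha-Tn7 peptide / Measured by: fluorescence polarization of the labelled Tn7 tracer / Medium: Tris buffer with calcium and detergent, pH 7.8 / Timing: 10 min compound pre-incubation, 3 h probe incubation at room temperature / Repeats: one replicate per compound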
Arrestin-AP2 inh: inhibitors of beta-arrestin/AP2 binding, primary screen, biochemical, GPCR trafficking, flow cytometry | beta-arrestin 1 C-terminal peptide binding to AP2 beta2-adaptin appendage (human) | FITC-arrestin peptide / GST-AP2 beads; AP2 beta2 appendage carries R879A mutation | inhibition, % at 10 µM | hit rate 0.31% among 340,000 | AID 504490, 2011;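 active means inhibition above a set limit, near 3 SD of compounds lacking own fluorescence, cut at about 54% in these data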;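 further: plate controls were DMSO wells for no effect and 5 µM unlabelled arrestin peptide for full effect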
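system = GST-tagged AP2 beta2-adaptin appendage (R879A) on 4 µm glutathione beads | reagent = FITC-labelled arrestin peptide probe, 50 nM final | schedule = compound with beads 12 min RT, then probe 1 h RT | signal = HyperCyt-sampled flow cytometry, FL1 channel, ex 488/em 535 nm | read-out = percent response from loss of bead-bound FITC fluorescence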
Numbers without * were called inactive; . = no result given. Compounds with a hit are over-represented: about 1.4% of the library has one in this group of screens.

SMILES	CAL PDZ FP-1	CAL PDZ FP-2	DDE Tn6 FP inh	Tn7 DDE FP	Arrestin-AP2 inh
COc1ccccc1CN1CCNC(=O)C1CC(=O)NCc1c(C)n[nH]c1C (stereo not given)	.	51.1*	3.8	7.8	-7.5
CCOC(=O)[C@]12CCCC=C1N(CCCOC)C(=O)[C@@H]2CC(=O)NCc1ccc(OC)c(OC)c1	.	.	-0.9	2.7	.
CCC[C@H]1[C@@H](N(C)Cc2cccs2)CC[C@@]23CCCN2C(=O)CCC[C@@H]13	.	.	2.4	1.1	.
Cc1nc2cc(C(=O)N3CCN(C(=O)OCc4ccccc4)CC3)ccc2n1C1CCCC1	.	.	-3.9	-3.2	.
Fc1ccc(NC(=S)Nc2ccc(F)c(Cl)c2)cc1Cl	-2.2	-6.1	.	.	-2.5
O=C(NCCCc1ccncc1)C1CCC(=O)N(Cc2ccc(Cl)cc2)C1 (stereo not given)	-0.4	71.9*	-1.6	3.7	-13.3
O=C1CCCN1c1ccc([N+](=O)[O-])cc1	.	.	5.2	-4.7	.
CCC1(c2ccccc2)NC(=O)N(CC(=O)Nc2ccc3c(c2)OCO3)C1=O (stereo not given)	-0.8	.	.	.	-4.1
CCC(C)(C)NC(=O)C(c1ccc(C)cc1)N(CC1CCCO1)C(=O)CCC(=O)Nc1ccccn1 (stereo not given)	-1.5	.	3.5	-5.1	-14.4
O=C(NCC1CCN(C(=O)C(=O)c2cccs2)CC1)c1ccc2c(c1)OCO2	.	.	-3.7	0.3	.
Cc1ccc(S(=O)(=O)NCCC(=O)NC(C)CCc2ccccc2)cc1 (stereo not given)	-0.4	70.9*	7.9	-0.5	-8.6
COC(=O)[C@]12C[C@H](CC(=O)NCc3ccc(C)o3)C(=O)N(Cc3ccc4c(c3)OCO4)C1=C[C@H](C(C)C)O[C@@H]2C1CC1	.	.	3.9	2.7	.
COc1ccc(OCc2nnc(SCC(=O)Nc3ccccc3C#N)o2)cc1	0.4	53.8*	-8.4	4.8	1.6
N#Cc1ccccc1NC(=O)COC(=O)COc1ccccc1[N+](=O)[O-]	-0.5	35.4*	-2.4	9.7	-11.9
NCC1CC2c3ccccc3C1c1ccccc12 (stereo not given)	.	92.4*	1.0	-2.5	2.6
Oc1ccccc1-c1nnc(SCCN2CCOCC2)n1Cc1ccccc1	-1.8	55.7*	-2.1	5.5	-1.4
N#CCCN(Cc1ccccc1)S(=O)(=O)c1cccs1	.	61.5*	-5.8	-2.8	-1.4
CCOC(=O)[C@]12CCCC3=C1N(CCC3)C(=O)[C@@H](CC(=O)NCCCCc1ccccc1)C2	.	.	1.4	-5.7	.
COC(=O)[C@]12C[C@H](CC(=O)NCC34CC5CC(CC(C5)C3)C4)C(=O)N(CCC3=CCCCC3)C1=C[C@H](C(C)C)O[C@@H]2C1CC1	.	.	-1.0	-8.1	.
CC(C)(C)[C@H](NC(=O)c1cc(Cl)cc(Cl)c1)C(=O)N1CCC[C@H]1C(=O)N[C@H](C#N)CC(=O)O	.	.	9.6	6.9	.
Cc1ccc2c(c1)c(C1=NC(=S)NC1=O)c(O)n2C	-0.9	30.3*	3.1	-2.0	-13.9
CC(C)c1ccc(NC(=O)O[C@@H]2CC[C@@]34CCCN3C(=O)CCC[C@H]4C2)cc1	.	.	1.9	2.6	.
COc1ccc(/C=C(\C#N)C(=O)NCC(c2ccc(F)cc2)N2CCOCC2)cc1 (stereo not given)	0.2	77.5*	-10.1	-4.1	-6.1
CCN(C(=O)COC(=O)c1ccc([N+](=O)[O-])o1)C1CCCCC1	0.9	125.5*	-3.0	-5.1	-0.8
O=C(CSc1nnc(CNC(=O)c2ccco2)o1)Nc1ccc(F)cc1	-4.3	57.2*	-3.0	-1.4	-10.6
SMILES	CAL PDZ FP-1	CAL PDZ FP-2	DDE Tn6 FP inh	Tn7 DDE FP	Arrestin-AP2 inh
Cc1cc(O)c(Sc2ccc(Cl)cc2)c(=O)[nH]1	0.5	54.8*	1.3	-1.8	1.8
O=C(NCc1ccc(F)c(F)c1)C1CCC(CNS(=O)(=O)c2cccc3cccnc23)CC1 (stereo not given)	.	.	1.0	2.6	.
CC(C)n1nnnc1C1(C)Cn2nccc2C(=O)N1Cc1cccc(C(F)(F)F)c1 (stereo not given)	.	.	0.7	-2.4	.
O=C(CC1CCCC1)N1CC[C@H]2[C@H](CCCN2Cc2ccccc2)C1	.	.	-0.8	1.0	.
O=S1(=O)C=CCN1Cc1cn(Cc2ccc(C(F)(F)F)cc2)nn1	.	.	-4.1	8.2	.
COc1ccc(C(=O)N/C(=C\c2cccs2)C(=O)N2CCN(C)CC2)cc1OC	-0.7	-3.2	-10.5	-0.4	9.1
CCCCC(=O)OCC(=O)C1(O)Cc2c(O)c3c(c(O)c2C(OC2CC(NC(=O)C(F)(F)F)C(O)C(C)O2)C1)C(=O)c1c(OC)cccc1C3=O (stereo not given)	-1.6	-7.0	43.0*	-0.5	5.8
O=C(COC(=O)Cc1cccs1)NCC(=O)Nc1ccc(F)cc1	-0.1	-5.6	-3.4	1.1	-13.0
C[C@@H]1OC(C2CCCCC2)N(C)[C@H]2C[C@H]3c4[nH]c5cccc(-c6ccccc6)c5c4CCN3C[C@@H]12 (stereo not given in full)	.	.	1.0	2.1	.
COc1ccc(CCC(=O)Nc2ccc3c(c2)OCO3)cc1	0.1	-0.1	2.1	-3.1	-11.1
CC1=NC(C)(C)Cc2cc(C)c(C)cc21	-0.1	54.0*	1.9	-1.2	1.2
CCOCC(=O)NC1CCc2cc(OC(=O)COCC)c(OC)c(OC)c2-c2ccc(SC)c(=O)cc21 (stereo not given)	-0.5	34.1*	5.5	-15.1	-11.9
CC(C)(N[C@@H](Cc1ccccc1)C(=O)NCCCc1ccccc1)C(=O)NCc1ccccc1	.	.	6.0	4.8	.
Cc1ccc2ccc(C(Nc3cccc(C(F)(F)F)c3)c3cccnc3)c(O)c2n1 (stereo not given)	0.4	42.7*	-0.6	5.8	10.8
O=C(COC(=O)/C=C/c1ccccc1[N+](=O)[O-])Nc1ccc(S(=O)(=O)N2CCOCC2)cc1	-0.2	35.2*	9.5	0.3	3.7
O=C1CSCC(=O)N1Cc1ccc(Cl)c(Cl)c1	.	42.8*	-3.9	-3.2	35.6
O=c1nccc(Nc2ccccc2)[nH]1	-0.2	62.7*	6.2	-1.5	-16.3
CCN1CCN(c2ncc3c(n2)CC(c2cc(OC)c(OC)c(OC)c2)CC3=O)CC1 (stereo not given)	-0.6	49.6*	1.7	-3.3	-7.2
COC(=O)[C@]12C[C@H](CC(=O)N3CCCC3)C(=O)N(CCC3=CCCCC3)C1=C[C@H](C1CCCC1)O[C@@H]2C	.	.	-8.9	0.8	.
CC(C)c1nc2cc(C(=O)N(C)C3CCOCC3)ccc2o1	-1.0	43.5*	3.0	-4.0	-9.5
